Only some compounds are listed: those with a hit (about 2.3% of all), similar ones and a draw of the others.
LGR2 inh = inhibitors of bursicon-induced Drosophila LGR2 receptor cAMP signaling. HEK293 LGR2, CRE-luciferase, bursicon-stimulated, 4 h. hit rate 0.35% among 380,000. inhibition, % at 9.99 µM;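 active = drop in luminescence signal, shown as inhibition above about 50% in the replicate tests, limit read from the data, passing the limit was not always enough; inconclusive = probably only some replicates passing the limit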;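 note: agonist challenge used bursicon conditioned medium at about half maximal strength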
FN deposition inh = fibronectin deposition inhibition; AH1F fibroblasts, Alexa488-fibronectin deposition fluorescence, overnight; inhibition, % at 12.6 µM; hit rate 0.086% among 350,000; AID 743247;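 active = mean inhibition across replicates of 30% or more, regardless of how many single replicates reach that level; inconclusive = mean under 30% yet at least half of replicates reach 30%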;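 note: positive control wells lacked labelled fibronectin entirely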
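Assay system: AH1F fibroblasts assembling fluorescent fibronectin matrix; Amount: 10000 AH1F cells per well; Buffer or medium: DMEM, 2% serum; Probe or stimulus: Alexa488-fibronectin, 24 nM final in well; Doses: single compound dose, delivered by pin transfer; Incubation: 1 h adhesion, overnight exposure; Measured by: fluorescence 485/525 nm; Read-out: fibronectin deposition inhibition.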
TROY signal inh = blocks TROY-dependent signaling in reporter cells | Q293 LMP1-TROYcd NF-kB luciferase reporter, 4 h | inhibition, % at 10 µM | hit rate 0.98% among 360,000;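 active = compounds whose plate-normalised and pattern-corrected inhibition of the luciferase reporter signal at the single screening dose is 50% or more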
XiGFP reactiv = X-chromosome reactivation activator | AID 743238 | activation, % at 7.58 µM | hit rate 0.055% among 360,000 | XiGFP mouse fibroblasts, % GFP-positive cells imaging, 3 d; cells co-treated with 5-aza-dC sensitizer; scaled so ellipticine positive control = 100%;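 active = mean normalized replicate activation at least 10% and every replicate at or above 10%; inconclusive = only one of the two criteria met; inactive = mean below 10% and not all replicates reach 10%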;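 note: 0% = median of on-plate neutral control wells and 100% = ellipticine 6 µM median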
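Material: XiGFP fibroblasts, SV40-immortalized; Buffer or medium: DMEM containing 5-aza-dC; Compound dosing: single point; Times: 3 days compound exposure.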
TWEAK Fn14 block = inhibitors of TWEAK-Fn14 interaction signaling; TWEAK-stimulated Fn14 reporter cells, luciferase luminescence, 8 h; inhibition, % at 10 µM; hit rate 2% among 360,000; in the data active = inhibition above about 50%
EWS-Fli block = blocks EWS/Fli oncoprotein-driven transcription | A673 NR0B1-luciferase reporter, viability-normalised | inhibition, % at 12.6 µM | hit rate 0.67% among 350,000;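 active = mean inhibition of at least 50% after viability correction, with every replicate also passing that limit; inconclusive = mean reaches 50% but only one of two replicates passes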;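 note: firefly luciferase signal divided by Alamar Blue viability fluorescence both relative to DMSO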
Starred values were filed as active, the others as inactive; ? = inconclusive; . = no result shown.

SMILES | LGR2 inh | FN deposition inh | TROY signal inh | XiGFP reactiv | TWEAK Fn14 block | EWS-Fli block
OCCN(CCO)c1ncnc2c1sc1nc(N3CCOCC3)c3c(c12)CCCC3 | . | 18* | 4 | . | 38 | .
O=C(C[C@H]1CC[C@@H]2[C@H](COC[C@@H](O)CN2Cc2cccc(Cl)c2)O1)Nc1nccs1 | 18 | -4 | . | 0 | . | 13
COc1ccc2c3c(n(C)c2c1)[C@@H](CO)N(Cc1ccc(Cl)cc1)CC31CCN(CC2CC2)CC1 | 19 | 7 | . | 0 | . | 2
CCCOC(=O)CN1C(=O)c2ccccc2C1=O | . | . | . | . | 82* | .
COc1cccc(NC(=O)c2ccc3c(c2)OCCO3)c1 | 44 | 3 | 24 | 1 | 57* | ?
Fc1ccc2cnc(CCO[C@H]3CCCCO3)cc2c1 | 54* | 16 | 9 | 0 | 67* | 46
C[C@@H]1CCCCO[C@H](CN(C)Cc2ccc(C(F)(F)F)cc2)[C@H](C)CN([C@@H](C)CO)C(=O)c2cc(NC(=O)Nc3ccc(F)cc3)ccc2O1 | 9 | -2 | . | 0 | . | 16
COc1ccc(C(NC(=O)C2CCN(CCOc3ccc(Cl)cc3Cl)CC2)c2cccs2)cc1 (stereo unspecified) | . | -3 | 51* | 0 | -4 | 5
Cc1ccccc1NC(=S)NNC(=O)c1csc2c1CCC(C)C2 (stereo unspecified) | 34 | -7 | 80* | . | 87* | .
NC(=O)c1ccsc1NC(=O)COC(=O)c1ccc([N+](=O)[O-])o1 | -7 | -1 | 4 | 1 | 9 | -5
Cc1ccc(/C=C/C(=O)c2ccccc2O)cc1 | -54 | 7 | -63 | 0 | 1 | -91
O=C(OCC(=O)c1c[nH]c2ccccc12)c1cccc(S(=O)(=O)N2CCCCCC2)c1 | 14 | 3 | 1 | 0 | 52* | 7
Cc1ccc(C2=Nc3ccccc3N=C(c3ccco3)C2)c(O)c1 | 0 | . | 50* | . | 34 | .
COc1ccccc1NC(=O)N1C[C@@H]2[C@H](c3ccccc31)[C@H](CO)N2C(=O)C1CC1 | . | . | . | . | . | 2
O=C(Nc1cccc(F)c1)N1CCCCN2[C@H](CO)[C@H](c3ccc(C#Cc4ccccc4)cc3)[C@H]2C1 | 23 | . | . | 0 | . | 73*
COc1ccc(NC(=O)N[C@@H]2C=C[C@H](CC(=O)NCc3ccccn3)O[C@@H]2CO)cc1 | 16 | 8 | . | 0 | . | 1
CNC(=O)C[C@H]1CC[C@@H]2[C@@H](COc3ccc(NC(=O)Nc4ccc(Cl)cc4)cc3C(=O)N2C)O1 | -4 | 0 | . | 0 | . | -4
COc1ccc2c(c1)[nH]c1c(N3CCN(Cc4ccc5c(c4)OCO5)CC3)ncnc12 | . | 5 | 66* | . | 100* | .
C[C@H](CO)N1C[C@H](C)[C@H](CN(C)Cc2ccc(C(=O)Nc3ccccc3N)cc2)Oc2c(NC(=O)C3CC3)cccc2C1=O | 2 | . | . | 0 | . | 26
Nc1ccccc1SC(CC(=O)c1ccccc1)c1ccc([N+](=O)[O-])cc1 (stereo unspecified) | -114 | . | -25 | 1 | 11 | -52
NNc1nc(Nc2ccc([N+](=O)[O-])cc2)nc(N2CCCCCC2)n1 | -30 | -3 | -10 | 0 | -7 | -5
COc1ccccc1C#Cc1ccc([C@@H]2[C@@H](CO)N(C(=O)C3CCCC3)[C@H]2C#N)cc1 | 8 | -3 | . | 0 | . | -2
COc1ccccc1-c1cc(C(F)(F)F)nc(S(=O)(=O)CCCC(=O)NC(C)C)n1 | . | . | -5 | . | 39 | .
CCCCCCCCSc1nnc(/N=C/N(C)C)s1 | 11 | 2 | 3 | 0 | -1 | 12
CC(=O)Nc1ccc(NC(=O)c2ccc(-c3ccnn3C)c3ccoc23)cc1 | -20 | 5 | -1 | 0 | 1 | 34
SMILES | LGR2 inh | FN deposition inh | TROY signal inh | XiGFP reactiv | TWEAK Fn14 block | EWS-Fli block
Cc1ccc(S(=O)(=O)c2nc(-c3ccccc3)oc2NCCCN2CCOCC2)cc1 | -46 | -1 | -19 | 0 | -14 | -7
COc1ccc(NC(=O)Nc2ccc3c(c2)C(=O)N([C@H](C)CO)C[C@H](C)[C@H](CN(C)Cc2ccc(C(F)(F)F)cc2)OCCCC[C@@H](C)O3)cc1 | -5 | -8 | . | 0 | . | -1
O=[N+]([O-])c1ccc(O)c(N=Cc2sc3ccccc3c2O)c1 | 0 | 1 | 76* | 0 | 76* | -8
COc1ccc(Nc2ncnc3scc(-c4ccc(OC)cc4)c23)cc1 | -5 | -3 | 39 | 0 | 40 | 65*
C[C@@H]1CN([C@@H](C)CO)C(=O)Cc2cc(NC(=O)CCN3CCOCC3)ccc2O[C@H]1CN(C)Cc1ccc(-c2ccccc2)cc1 | -11 | . | . | 0 | . | 10
C[C@@H]1CCCCO[C@H](CN(C)Cc2ccc3c(c2)OCO3)[C@@H](C)CN([C@@H](C)CO)C(=O)c2cc(NC(=O)Nc3cccc4ccccc34)ccc2O1 | -10 | . | . | 0 | . | 64*
COc1ccccc1S(=O)(=O)N[C@H]1CC[C@H](CCn2cc(C3CCCCC3)nn2)O[C@H]1CO | 11 | -2 | . | 0 | . | 4
COc1ccccc1NC(=O)N(C)C[C@H]1Oc2cc(Br)ccc2S(=O)(=O)N([C@@H](C)CO)C[C@H]1C | -2 | -3 | . | 0 | . | 0
O=C(c1cc(-c2ccc3c(c2)OCO3)on1)N1CCOCC1 | . | . | 36 | . | 77* | .
COc1ccc(CCNC(=O)c2cc3c(=O)n4ccccc4nc3n(Cc3ccco3)c2=N)cc1OC | -19 | 10 | 62* | 0 | 96* | .
COc1cc(NC(=O)c2ccccc2)c(OC)cc1NC(=O)CSc1[nH]c(=O)cc(C)c1C#N | 7 | 1 | 8 | 0 | 2 | 17
Cc1n[nH]c(C)c1CCc1nc2c3ccccc3nc(SCC(=O)Nc3ccccc3F)n2n1 | . | 0 | -10 | . | 28 | .
CC1CCCCC1NC(=O)COC(=O)c1c2c(nc3ccccc13)/C(=C/c1ccco1)CC2 (stereo unspecified) | . | -2 | 0 | 0 | 50* | -10
Clc1ccc(-c2cn3cc(Br)ccc3n2)cc1Cl | . | -6 | 28 | 0 | 58* | 17
Cc1cccc(-n2ncc3c(N(C)C4CCCCC4)ncnc32)c1 | 88* | -5 | 88* | 0 | 102* | 73*
O=C(CN1CCC(n2nnc3cc(C(F)(F)F)ccc32)CC1)Nc1ccc2c(c1)OCCO2 | . | 12 | 64* | . | 75* | .
COc1ccc(OCC(O)Cn2c(=N)n(Cc3ccccc3)c3ccccc32)cc1 (stereo unspecified) | . | . | 12 | . | 23 | .
CCc1ccn2cc(-c3cc(-c4ccccc4)no3)nc2c1 | 103* | 16 | 87* | 0 | 106* | 75*
CCNC(=O)Nc1ccc2c(c1)C(=O)N(C)[C@H]1CC[C@H](CC(=O)NCCOC)O[C@@H]1CO2 | -4 | 5 | . | 0 | . | -7
